Data published in publication PMC4018401 (Journal of Medicinal Chemistry, 2014).
Each block holds one compound with its values, some of them ahead of it.

Tests used:
HepG2 cytotoxicity assay = type: cell-based; conditions: human, HepG2 cells
[1] = Microsomal stability, rat and human liver microsomes; type: in vitro ADME; conditions: rat and human hepatic microsomes
[2] = tested on: P. yoelii (Kenya strain) infected mice; assay: In vivo efficacy against murine malaria; design: species or system Plasmodium yoelii; conditions: for in vivo antimalarial activity: P. yoelii in mice, oral; for times less effective than 7 against murine malaria: relative to compound 7
How it was run: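 Female CF1 mice infected intravenously with 2.5–5.0 × 105 P. yoelii (Kenya strain) parasitized erythrocytes from a donor; groups of four. Test compound in PEG-400 given by oral gavage once daily for 4 days, starting the day after inoculation; initial doses 0.1–10 mg/kg/day, adjusted if needed. Chloroquine phosphate as positive control. Day-5 parasitemia read from Giemsa smears. Cure means parasite-free 30 days after the last dose; NRD is the dose needed for cure.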

[3] = molecular target: T1, P. falciparum cytochrome bc1 complex (Plasmodium falciparum, UniProt Q02768); assay: Inhibition of P. falciparum cytochrome bc1; type: biochemical
T1 sequence (Q02768 1-376): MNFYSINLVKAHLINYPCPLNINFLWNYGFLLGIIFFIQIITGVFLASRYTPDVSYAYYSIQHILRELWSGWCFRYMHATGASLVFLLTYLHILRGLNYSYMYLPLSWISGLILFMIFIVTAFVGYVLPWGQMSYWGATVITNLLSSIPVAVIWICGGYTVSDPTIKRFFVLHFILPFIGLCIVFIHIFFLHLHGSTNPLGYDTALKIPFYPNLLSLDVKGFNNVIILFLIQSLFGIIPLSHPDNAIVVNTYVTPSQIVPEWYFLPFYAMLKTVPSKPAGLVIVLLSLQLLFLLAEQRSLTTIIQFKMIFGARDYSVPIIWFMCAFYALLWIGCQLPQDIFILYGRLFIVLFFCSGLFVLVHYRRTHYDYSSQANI
How it was run: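 Cytochrome c reductase assays. P. falciparum mitochondria: stirred cuvette at 35 °C with 100 μM decylubiquinol, 100 μM horse heart cytochrome c, 0.1 mg/mL dodecyl maltoside, 60 mM HEPES pH 7.4, 10 mM malonate, 1.0 mM EDTA, 2.0 mM KCN. Human HEK-293 mitochondria: detergent-solubilised; 50 mM Tricine pH 8.0, 100 mM KCl, 4 mM KCN, 50 μM each substrate. Baseline-subtracted initial rates expressed as fraction of uninhibited control.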

[4] = tested on: P. yoelii (Kenya strain) infected mice; conditions: side-by-side tests; cited from earlier work
[5] = tested on: P. falciparum Tm93-C1088 (atovaquone resistant clinical isolate); assay: SYBR Green I parasite growth inhibition, P. falciparum Tm93-C1088; type: cell-based; conditions: Plasmodium falciparum, 72 h, read-out: EC50 TM93-C1088 (WRAIR)
How it was run: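 Atovaquone-resistant Thai isolate with cytochrome b Y268S, grown asynchronously in human erythrocytes (RPMI-1640/HEPES/hypoxanthine/Albumax II; 5% O2, 5% CO2, 90% N2). Triplicate 2-fold dilutions, 2% hematocrit, 0.2% starting parasitemia, 72 h at 37 °C. SYBR Green I dye–detergent added for 1 h in the dark at room temperature, fluorescence read at ex 497/em 520 nm. EC50 by nonlinear regression against drug-free wells; at least three determinations.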

SMILES: COc1cc2[nH]c(C)c(-c3cnc(Oc4ccc(OC(F)(F)F)cc4)nc3)c(=O)c2cc1Cl [Compound 25c, 6-Chloro-7-methoxy-2-methyl-3-(2-(4-(trifluoromethoxy)phenoxy)pyrimidin-5-yl)quinolin-4(1H)-one]
IC50 (HepG2 cytotoxicity assay): > 10 µM

metabolic stability in microsomes [1]: metabolically stable
SMILES: COc1cc2[nH]c(C)c(-c3ccc(Oc4ccc(C(F)(F)F)cc4)cc3)c(=O)c2cc1Cl [Compound 20b, 6-Chloro-7-methoxy-2-methyl-3-(4-(4-(trifluoromethyl)phenoxy)phenyl)quinolin-4(1H)-one]

SMILES: COc1cc2[nH]c(C)c(-c3ccc(Oc4cccc(OC(F)(F)F)c4)cc3)c(=O)c2cc1Cl [Compound 20a, 6-Chloro-7-methoxy-2-methyl-3-(4-(3-(trifluoromethoxy)phenoxy)phenyl)quinolin-4(1H)-one]
in vivo antimalarial activity [2]: ineffective in vivo
metabolic stability in microsomes [1]: metabolically unstable

SMILES: COc1cc2[nH]c(C)c(-c3ccc(Oc4ccc(OC(F)(F)F)cc4)cn3)c(=O)c2cc1Cl [Compound 25b, 6-Chloro-7-methoxy-2-methyl-3-(5-(4-(trifluoromethoxy)phenoxy)pyridin-2-yl)quinolin-4(1H)-one]
IC50 (HepG2 cytotoxicity assay): > 10 µM

SMILES: COc1cc2[nH]c(C)c(-c3ccc(Oc4ccccc4)cc3)c(=O)c2cc1F [Compound 13, 6-Fluoro-7-methoxy-2-methyl-3-(4-phenoxyphenyl)quinolin-4(1H)-one]
IC50 (HepG2 cytotoxicity assay): > 10 µM

SMILES: COc1ccc2c(=O)c(-c3ccc(Oc4ccc(OC(F)(F)F)cc4)cc3)c(C)[nH]c2c1 [Compound 6, 7-Methoxy-2-methyl-3-(4-(4-(trifluoromethoxy)phenoxy)phenyl)quinolin-4(1H)-one]
IC50 (HepG2 cytotoxicity assay): > 10 µM
metabolic stability in microsomes [1]: metabolized at a moderate to intermediate rate

SMILES: O=C1C(O)=C([C@H]2CC[C@H](c3ccc(Cl)cc3)CC2)C(=O)c2ccccc21 [atovaquone, reference compound]
IC50 (HepG2 cytotoxicity assay): > 10 µM

SMILES: Cc1[nH]c2ccc(F)cc2c(=O)c1-c1ccc(Oc2ccc(OC(F)(F)F)cc2)cc1 [Compound 18a, 6-Fluoro-2-methyl-3-(4-(4-(trifluoromethoxy)phenoxy)phenyl)quinolin-4(1H)-one]
IC50 (HepG2 cytotoxicity assay): > 10 µM

SMILES: CCCCCCCc1c(C)nc2cc(OC)ccc2c1O [endochin, reference compound]
IC50 (HepG2 cytotoxicity assay): > 10 µM
in vivo antimalarial activity [2]: inactive in vivo

SMILES: COc1cc2[nH]c(C)c(-c3ccc(Oc4ccc(OC(F)(F)F)cc4)cc3)c(=O)c2cc1F [Compound 18b, 6-Fluoro-7-methoxy-2-methyl-3-(4-(4-(trifluoromethoxy)phenoxy)phenyl)quinolin-4(1H)-one]
IC50 (HepG2 cytotoxicity assay): > 10 µM

SMILES: COc1cc2[nH]c(C)c(-c3ccc(Oc4ccc(OC(F)(F)F)cc4)nc3)c(=O)c2cc1Cl [Compound 25a, 6-Chloro-7-methoxy-2-methyl-3-(6-(4-(trifluoromethoxy)phenoxy)pyridin-3-yl)quinolin-4(1H)-one]
IC50 (HepG2 cytotoxicity assay): > 10 µM
times less effective than 7 against murine malaria [2]: 3–10 times

SMILES: COc1cc2[nH]c(C)c(-c3ccc(Oc4ccc(OC(F)(F)F)cc4)cc3)c(=O)c2cc1Cl [Compound 7, 6-Chloro-7-methoxy-2-methyl-3-(4-(4-(trifluoromethoxy)phenoxy)phenyl) quinolin-4(1H)-one]
IC50 (HepG2 cytotoxicity assay): > 10 µM
parasite selectivity (P. falciparum vs human cytochrome bc1) [3]: ≥ 20000 fold
fold more effective than atovaquone against murine malaria [4]: 30 fold
EC50 [5]: 0.001 µM

SMILES: COc1cc2[nH]c(C)c(-c3ccc(Oc4ccc(Cl)cc4)cc3)c(=O)c2cc1Cl [Compound 20c, 6-Chloro-3-(4-(4-chlorophenoxy)phenyl)-7-methoxy-2-methylquinolin-4(1H)-one]
IC50 (HepG2 cytotoxicity assay): > 10 µM
times less effective than 7 against murine malaria [2]: 3–10 times
metabolic stability in microsomes [1]: metabolically stable

metabolic stability in microsomes [1]: no detectable degradation
SMILES: Cc1[nH]c2ccccc2c(=O)c1-c1ccc(Oc2ccc(OC(F)(F)F)cc2)cc1 [Compound 4, 2-Methyl-3-(4-(4-(trifluoromethoxy)phenoxy)phenyl)quinolin-4(1H)-one]
IC50 (HepG2 cytotoxicity assay): > 10 µM

metabolic stability in microsomes [1]: metabolically stable
SMILES: COc1cc2[nH]c(C)c(-c3ccc(Oc4ccc(F)cc4)cc3)c(=O)c2cc1Cl [Compound 20d, 6-Chloro-3-(4-(4-fluorophenoxy)phenyl)-7-methoxy-2-methylquinolin-4(1H)-one]

SMILES: Cc1[nH]c2ccccc2c(=O)c1-c1ccc(Oc2ccccc2)cc1 [Compound 3, 2-Methyl-3-(4-phenoxyphenyl)quinolin-4(1H)-one]
IC50 (HepG2 cytotoxicity assay): > 10 µM

SMILES: Cc1[nH]c2ccc(Cl)cc2c(=O)c1-c1ccc(Oc2ccc(OC(F)(F)F)cc2)cc1 [Compound 5, 6-Chloro-2-methyl-3-(4-(4-(trifluoromethoxy)phenoxy)phenyl)quinolin-4(1H)-one]
IC50 (HepG2 cytotoxicity assay): > 10 µM
